Scp1 inh: Scp-1 (human) phosphatase inhibition. Q9GZU7. inhibition, % at 20 µM. Recombinant Scp1, phosphopeptide, malachite green phosphate absorbance. 340,000 compounds, 0.88% hits;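 active means inhibition above about 50% at 20 µM, limit read from the data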;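 further: plate controls were DMSO wells with enzyme for no effect and wells lacking enzyme for full effect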
Target sequence (Q9GZU7 76-261 limits assumed): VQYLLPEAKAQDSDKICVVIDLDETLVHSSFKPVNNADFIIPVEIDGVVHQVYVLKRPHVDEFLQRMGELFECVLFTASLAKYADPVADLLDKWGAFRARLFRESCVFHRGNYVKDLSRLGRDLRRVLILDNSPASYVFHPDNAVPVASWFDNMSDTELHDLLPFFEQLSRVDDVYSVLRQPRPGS
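assay system = SCP-1 phosphatase catalytic domain, residues 76-261 | buffer or medium = 50 mM Tris acetate pH 5.5, 0.005% Tween-20, 10 mM MgCl2 | incubation = enzyme reaction 45 min at room temperature, colour 5 min, stabilisation 30 min | signal = Phosphate-binding colour reagent, absorbance read at 630 nm | measure = % inhibition at 20 µM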
DNMT1 block: inhibitors of human DNMT1; P26358; DNMT1 molecular beacon, Hinp1I cleavage, fluorescence; inhibition (reported as % activation of signal), % at 10 µM; 360,000 compounds, 0.83% hits; in the data active means inhibition above about 50%
LMPTP inh: blocks human LMPTP phosphatase; P24666; recombinant LMPTP-A, OMFP fluorogenic substrate, fluorescence intensity; inhibition, % at 20 µM; 360,000 compounds, 0.22% hits; AID 651560;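 active means compounds that cut the enzyme signal by at least half of the control window in the single-dose screen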;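 further: plate controls were DMSO wells with enzyme plus substrate for no effect and substrate without enzyme for full effect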
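Material: LMPTP-A; amount: 0.625 nM enzyme; doses: single 20 µM dose; times: reaction 50 min, room temperature, dark; technique: fluorescence intensity of OMFP turnover product; benchmarks: no-enzyme and uninhibited controls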
GRK2 aptamer HTS: blocks RNA aptamer binding to human GRK2; bead flow cytometry, FAM-aptamer displacement from GRK2; inhibition of aptamer binding, % at 10 µM; P25098; 330,000 compounds, 0.59% hits;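 active means inhibition of aptamer binding above 40%, roughly 3 SD of noise, on plates passing a quality check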;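 further: median bead fluorescence of bound FAM aptamer so fluorescent compounds give negative values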
SUMO1 PPI mod: modulators of human SUMO1-mediated protein-protein interactions. P63165. SUMO1 binding to a labelled peptide, TR-FRET, 1 h. inhibition, % at 20 µM. 360,000 compounds, 0.33% hits. AID 602429; in the data active means inhibition above about 37%
STEP inh: inhibitors of human striatal-enriched phosphatase STEP; AID 588621; recombinant STEP, OMFP fluorogenic substrate, fluorescence; 360,000 compounds, 0.25% hits; inhibition, % at 20 µM; P54829;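 active means inhibition at 20 µM, scaled per plate between control wells, above about 37%, limit read from the data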;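 further: 0% = DMSO with enzyme and substrate and 100% = substrate only without enzyme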
Target sequence (P54829 whole entry, looked up): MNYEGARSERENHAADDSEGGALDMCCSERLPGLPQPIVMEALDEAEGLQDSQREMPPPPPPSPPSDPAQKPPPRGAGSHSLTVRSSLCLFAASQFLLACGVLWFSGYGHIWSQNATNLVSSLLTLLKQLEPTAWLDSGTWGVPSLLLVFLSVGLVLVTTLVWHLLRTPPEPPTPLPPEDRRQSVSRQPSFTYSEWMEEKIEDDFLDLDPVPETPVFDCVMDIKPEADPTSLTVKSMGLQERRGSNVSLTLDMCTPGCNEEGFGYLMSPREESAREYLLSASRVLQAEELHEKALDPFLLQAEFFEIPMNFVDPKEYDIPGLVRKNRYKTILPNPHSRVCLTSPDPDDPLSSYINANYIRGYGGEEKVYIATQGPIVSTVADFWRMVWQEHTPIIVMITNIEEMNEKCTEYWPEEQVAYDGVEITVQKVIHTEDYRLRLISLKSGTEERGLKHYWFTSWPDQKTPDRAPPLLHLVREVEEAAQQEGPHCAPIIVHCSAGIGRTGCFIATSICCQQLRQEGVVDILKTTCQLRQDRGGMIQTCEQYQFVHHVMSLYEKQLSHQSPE
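Also added – OMFP at 25 µM · Test system – STEP tyrosine phosphatase · Technique – FITC-channel fluorescence of OMFP product · Schedule – 20 min at room temperature, dark · Evaluation – control-normalized % inhibition with plate pattern correction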
GRK2 CP1: human GRK2 inhibition confirmation, cherry pick 1. 2,000 compounds, 4% hits. shares compounds with GRK2 aptamer HTS. AID 504451. bead-bound GRK2, FAM-aptamer displacement, flow cytometry. aptamer displacement, % at 10 µM;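 active means aptamer displacement above 40%, near three times the noise of non-fluorescent compounds, on plates passing quality checks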;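 further: negative values mostly reflect intrinsic compound fluorescence rather than true enhancement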
Aptamer quench: counter-screen for GRK2 aptamer inhibitors: fluorescent aptamer quenchers. shares compounds with GRK2 aptamer HTS. Fluorescent RNA aptamer beads, quenching, flow cytometry; stronger effect = higher value. fluorescence change (kMESF span), kMESF (no concentration beside the values). 110 tested, under 10 active;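 active means compounds whose bead fluorescence drops by more than 37 kMESF across the dose range, marking them as dye quenchers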
FAM quench CP1: quenches fluorescent RNA aptamer, GRK2 hit artifact; shares compounds with GRK2 aptamer HTS; Carboxyfluorescein RNA aptamer on beads, flow cytometry quenching; stronger effect = lower value; fluorescence response (% of DMSO), % at 10 µM; 2,000 tested, under 10 active;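 active means compounds that quench the bead-bound fluorescent RNA probe, cutting fluorescence to under half of the solvent control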;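 further: counterscreen run without GRK2 so only probe quenching by compound is measured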
GRK2 confirm 2: confirmation of human GRK2 inhibitors binding RNA aptamer site. AID 504782. bead-bound GRK2, FAM-aptamer displacement, flow cytometry. shares compounds with GRK2 aptamer HTS. inhibition of aptamer binding, % at 10 µM. 360 tested, under 10 active;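 active means inhibition of aptamer binding above 40%, about triple the noise seen with nonglowing compounds, on plates passing quality control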;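 further: negative values mostly come from compounds that fluoresce themselves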
Aptamer quench3: aptamer fluorescence quenching in GRK2 counter-screen dose response | 25 tested, under 10 active | AID 504819 | shares compounds with GRK2 aptamer HTS | change in fluorescence (kMESF span), kMESF (no concentration beside the values) | Streptavidin beads, FAM-RNA aptamer fluorescence quenching, flow cytometry;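 active means compounds quenching the bead-bound labeled aptamer, with fluorescence dropping by more than 37 kMESF over the dose range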
FAM quench CP2: aptamer fluorescence quenching in GRK2 counter-screen; 360 tested, under 10 active; AID 588494; fluorescence response vs DMSO, % at 10 µM; carboxyfluorescein RNA aptamer beads, flow cytometry quenching; stronger effect = lower value; shares compounds with GRK2 aptamer HTS;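 active means response vs DMSO under 50%, meaning signal dropped by over half, treated as fluorescence quencher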;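 further: labelled aptamer on streptavidin beads without GRK2 as a quench counter-screen; 100% = bead fluorescence of DMSO wells and lower means quenching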
FAM quench PS1: quenches fluorescent RNA aptamer, GRK2 hit artifact. AID 588496. Bead-bound FAM RNA aptamer fluorescence quenching, flow cytometry; stronger effect = lower value. fluorescence ratio to DMSO, % at 11.1 µM. shares compounds with GRK2 aptamer HTS. 35 tested, under 10 active;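 active means compounds that dim the fluorescent label, raw bead signal shifting by over 33 units between lowest and highest dose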
An asterisk follows results filed as active; i = inactive; x = no result shown. This is a sample that favours compounds with a hit; in the whole collection about 2.2% have one here.

SMILES	Scp1 inh	DNMT1 block	LMPTP inh	GRK2 aptamer HTS	SUMO1 PPI mod	STEP inh	GRK2 CP1	FAM quench CP1	others
O=C1Nc2ccccc2N=C(c2ccc3c(c2)OCO3)C1N(C(=O)c1ccc2ccccc2c1)C1CC1 (stereo unspecified)	x	-29	3	x	-3	-3	x	x
NC(=O)c1csc(CCNC(=O)c2ccccc2)n1	x	-1	-1	x	8	-2	x	x
COc1ccc(OC)c(NC(=O)COC(=O)c2c3c(nc4ccccc24)CCCC3)c1	0	-13	4	73*	4	10	2	97
O=C1C(Br)=Cc2cccc3cccc1c23	-6	28	0	3	-31	0	x	x
Cn1cc(Cc2ccc(C(=O)NCc3ccccc3)cn2)c2ccccc21	x	-9	2	x	12	21	x	x
CN(C)S(=O)(=O)c1ccc(N2CCCC2)c(C(=O)Nc2nc3c(ccc4ccccc43)s2)c1	-2	-7	1	0	-4	0	x	x	GRK2 confirm 2=4;FAM quench CP2=106
Cc1ccc(S(=O)(=O)N2CC3C(=O)C[C@@H](c4ccccc4)N(S(=O)(=O)c4ccc(CCCOCCOCCNC(=O)OC(C)(C)C)cc4)C3CC2c2ccccc2)cc1 (stereo partly specified)	x	x	5	x	1	x	x	x
CCN(CC)C(=O)CCc1nc2sc3c(c2c(=O)[nH]1)CCCC3	-4	-1	-1	1	2	0	x	x
COCCCNC(=O)C[C@@H]1C[C@@]2(C(=O)OC)CCCCC=C2N(Cc2ccco2)C1=O	x	x	-1	x	3	x	x	x
O=C(NCC1CCCO1)C1CCCN1C(=O)Nc1ccc(Cl)c(Cl)c1 (stereo unspecified)	4	2	-1	53*	-2	-1	-5	99
CC1(C)CC(=O)C=C(c2ccc(COC(=O)C(c3ccccc3)c3ccccc3)cc2)C1=O	x	2	0	x	-3	0	x	x
Cc1ccsc1CN(C)CC(=O)N(C)CC(=O)Nc1c(Cl)cccc1Cl	x	2	-2	x	0	1	x	x
CCCn1c(=N)c(C(=O)NCc2ccc3c(c2)OCO3)cc2c(=O)n3cccc(C)c3nc21	-4	2	0	78*	-17	2	-2	93
COc1ccc(Cl)cc1N(CC(=O)Nc1ccccc1C(=O)NCc1ccco1)S(C)(=O)=O	-7	-3	1	20	-2	0	0	101
NS(=O)(=O)c1ccc(CCNC(=O)c2ccccc2-c2ccccc2)cc1	-2	1	0	82*	1	0	-5	100
CC1Sc2ccc(S(=O)(=O)CCC(=O)Nc3cc(F)ccc3F)cc2NC1=O (stereo unspecified)	-3	-2	0	0	1	0	x	x	GRK2 confirm 2=-2;FAM quench CP2=102
Cc1ccc(C)c(NC(=S)NC(=O)c2cncc(Br)c2)c1	-3	2	0	79*	-12	2	-2	96
CCCCn1c(N)c(-c2nc3ccccc3s2)c2c([N+](=O)[O-])nn(CC)c(=O)c21	-2	0	0	0	3	2	x	x
S=c1[nH]nc(COc2ccccc2)n1Cc1ccccc1	4	6	-2	3	1	2	x	x
COc1ccc(NS(=O)(=O)c2cc3c(cc2C)N(C(C)=O)CCO3)cc1OC	-1	-1	0	2	-2	-2	x	x
O=C(Oc1nsnc1N1CCOCC1)N(c1ccccc1)c1ccccc1	10	1	0	0	-1	2	x	x
COc1ccc(N(C)C(=O)CCS(=O)(=O)c2cccc3nonc23)c(OC)c1	-6	1	-1	0	-25	4	x	x	GRK2 confirm 2=-21;FAM quench CP2=101
COc1ccc(-c2ccc(C(=O)Nc3cc(OC)c(OC)c(OC)c3)c3occc23)c(C)c1	x	-10	7	x	-3	0	x	x
COc1cccc(CC2(CO)CCCN(Cc3cn[nH]c3-c3cc(C)ccc3C)C2)c1 (stereo unspecified)	-1	1	-1	0	-5	-4	3	97
CCCCN1C(=O)C(CC(=O)NCCCN(C)C)CC(C(=O)N2CCCCCC2)=C1C (stereo unspecified)	x	x	-2	x	-1	x	x	x
SMILES	Scp1 inh	DNMT1 block	LMPTP inh	GRK2 aptamer HTS	SUMO1 PPI mod	STEP inh	GRK2 CP1	FAM quench CP1	others
CN1CCN(c2ccc(-c3cccc(NC(=O)COc4ccccc4)c3)nn2)CC1	-7	-2	2	0	-8	-2	-11	96
Cc1ccc(N2C(=O)[C@@H]3C(c4ccc(F)cc4)=NO[C@@H]3C2=O)cc1	-6	5	1	4	1	-4	x	x	GRK2 confirm 2=1;FAM quench CP2=102
CCCC(=O)NC1=C(C#N)C2(CCCC2)Cc2ccccc21	-6	2	-1	58*	-8	-2	0	94
C[C@H](CO)N1C[C@H](C)[C@@H](CN(C)C(=O)Nc2ccccc2)Oc2c(NS(=O)(=O)c3cn(C)cn3)cccc2C1=O	17	-2	-1	0	8	1	x	x
Cc1ccccc1NC(=O)CCS(=O)(=O)c1ccc(Br)cc1	28	8	0	41*	10	5	18	102	Aptamer quench3=-6.9;FAM quench PS1=97
COc1cc(NC(=O)c2csc(-c3ccncc3)n2)cc(C(=O)Nc2cccc(C(F)(F)F)c2)c1	14	-16	6	1	2	3	-2	98
COc1ccc(/C=C/C(=O)N2CCN(c3ccccn3)CC2)cc1OC	-6	-1	1	53*	-12	2	0	100
CC(C)[C@H](NC(=O)[C@@H]1Cc2c([nH]c3ccccc23)C2c3ccccc3C(=O)N21)C(=O)N1CCC[C@H]1C(=O)O (stereo partly specified)	x	3	0	x	6	-1	x	x
CCOc1cccc(-c2ccc3nncn3c2)c1	x	5	-1	x	-7	0	x	x

Compound activity from PubChem.
